Experimental data: article PMC11190929 (ACS Omega, 2024)

Legend:
[1] = biological target: T1, MARK4 (Homo sapiens, UniProt Q96L34); experiment: Fluorescence binding studies; settings: for KSV: Stern-Volmer
T1 sequence (Q96L34 59-368): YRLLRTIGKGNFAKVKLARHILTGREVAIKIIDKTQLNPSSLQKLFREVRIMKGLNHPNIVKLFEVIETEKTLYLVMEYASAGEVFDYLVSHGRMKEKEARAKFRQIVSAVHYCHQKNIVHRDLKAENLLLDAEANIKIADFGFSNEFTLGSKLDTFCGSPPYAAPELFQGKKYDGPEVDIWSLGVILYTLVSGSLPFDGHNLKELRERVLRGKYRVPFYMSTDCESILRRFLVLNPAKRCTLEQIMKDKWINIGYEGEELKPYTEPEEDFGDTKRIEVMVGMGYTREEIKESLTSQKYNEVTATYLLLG
Method in brief: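 Intrinsic fluorescence of recombinant MARK4 (4 μM) titrated with test compound at 0–15 μM. Excitation 280 nm, emission 300–400 nm, slit 10 nm, medium response. Quenching data fitted to the Stern–Volmer and modified Stern–Volmer equations to give binding constant Ka and number of binding sites n.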

[2] = biological target: T1, MARK4; experiment: ATPase enzyme inhibition assay; type: biochemical; settings: for ATPase activity of MARK4: in the presence of compound
Method in brief: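 MARK4 (residues 59–368), expressed in E. coli M15 and purified, at 6 μM with 20 μM ATP in 20 mM Tris pH 8.0. Incubated with test compound (0–120 μM) at 25 °C for 10–15 min. Phosphate detected with Biomol Green malachite-green reagent, absorbance 620 nm. IC50 computed with an online calculator.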

[3] = system: HEK293 cells; experiment: Cytotoxicity on noncancerous HEK293 cells; type: cell-based, human; settings: up to 200 μM
Method in brief: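 HEK293 cells in RPMI 1640 medium, seeded at 2000–3000 cells/well and allowed to grow overnight. Exposed to test compound over 0–200 μM for 48–72 h. Resazurin-based PrestoBlue HS reagent applied about 45 min, fluorescence measured at excitation 560/emission 590 nm. Viability expressed as percent of vehicle control across doses.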

[4] = system: C3A cells; experiment: Transwell cell migration assay, C3A; type: cell-based, human; settings: 1/2 IC50, 24 h, vs vehicle control
Method in brief: (§1)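 Serum-starved cells treated with test compound or vehicle for 24 h, then 50 × 10^3 cells/well placed in serum-free medium in the upper Boyden chamber (8.0 μm PET membrane). Lower chamber held complete medium with 10% FBS. Next day, non-migrated cells were swabbed off. Migrated cells were methanol-fixed, stained with 0.4% crystal violet in 25% methanol, and counted in 4–5 random fields.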

[5] = system: C3A cells; experiment: Annexin-V/PI staining; type: cell-based, human
Method in brief: (§2)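 Cells were exposed to test compound or vehicle for 72 h, then trypsinized and washed 2–3 times in sterile PBS. They were stained with PI and Cy5-labelled annexin-V and analysed by flow cytometry. Positive cells were quantified from n = 3 biological replicates, with a t test against vehicle.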

[6] = system: SNU-475 cells; experiment: Cell viability; type: cell-based; settings: Homo sapiens, SNU-475, 72 h, read-out: IC50 (cell viability)
Method in brief: (§3)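 Cells grown in Eagle's MEM with 10% FBS and 1% penicillin/streptomycin, seeded at 2000–3000 cells/well and left overnight. Treated with test compound 0–200 μM for 48–72 h. PrestoBlue HS (resazurin) added for about 45 min, fluorescence read at 560/590 nm. Percent viability relative to vehicle control plotted against dose.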

[7] = system: tau phosphorylation in SH-SY5Y cells; experiment: Tau-phosphorylation assay; type: cell-based, human; settings: compound at its enzyme IC50 concentration, 24 h
Method in brief: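 SH-SY5Y neuroblastoma cells kept in 1:1 Eagle's MEM/F12 and plated in six-well plates, then incubated with test compound for 24 h. Cells were trypsinized, fixed and rinsed, then labelled with an anti-phospho-tau primary and an Alexa-647 conjugated secondary antibody. After washing and resuspension in FACS buffer, cells were analysed by flow cytometry.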

[8] = system: SNU-475 cells; experiment: Transwell cell migration assay, SNU-475; type: cell-based, human; settings: SNU-475, 1/2 IC50, 24 h, vs vehicle control
Method in brief: as §1

[9] = system: SNU-475 cells; experiment: Annexin-V/PI staining; type: cell-based, human; settings: SNU-475, annexin-V/PI
Method in brief: as §2

[10] = system: C3A cells; experiment: Cell viability; type: cell-based; settings: Homo sapiens, 72 h, read-out: IC50 (cell viability)
Method in brief: as §3

[11] = fluorescence quenching, modified Stern-Volmer

Compound | Kd [1] [µM] | KSV ([1]; fluorescence quenching) | n (number of binding sites) [1, 11] | ATPase activity of MARK4 [2] | other results
COc1cc(C(=O)N/N=C2\C(=O)Nc3ccccc32)ccc1O [VI-1, (Z)-4-Hydroxy-3-methoxy-N′-(2-oxoindolin-3-ylidene)benzohydrazide] | 0.179 | 3.9 × 10^5 M^–1 | 1.241 | – | –
COc1cc(C(=O)N/N=C2\C(=O)Nc3ccc(C)cc32)ccc1O [VI-2, (Z)-4-Hydroxy-3-methoxy-N′-(5-methyl-2-oxoindolin-3-ylidene)benzohydrazide] | 0.725 | 3.7 × 10^5 M^–1 | 1.145 | decreased considerably | –
COc1ccc2c(c1)/C(=N/NC(=O)c1ccc(O)c(OC)c1)C(=O)N2 [VI-3, (Z)-4-Hydroxy-3-methoxy-N′-(5-methoxy-2-oxoindolin-3-ylidene)benzohydrazide] | 0.0444 | 3.8 × 10^5 M^–1 | 1.367 | decreased considerably | –
COc1cc(C(=O)N/N=C2\C(=O)Nc3cc(Cl)ccc32)ccc1O [VI-4, (Z)-N′-(6-Chloro-2-oxoindolin-3-ylidene)-4-hydroxy-3-methoxybenzohydrazide] | 1.12 | 1.8 × 10^5 M^–1 | 1.141 | – | –
COc1cc(C(=O)N/N=C2\C(=O)Nc3c(C)cc(C)cc32)ccc1O [VI-5, (Z)-N′-(5,7-Dimethyl-2-oxoindolin-3-ylidene)-4-hydroxy-3-methoxybenzohydrazide] | 40 | 1.0 × 10^5 M^–1 | 0.8404 | decreased considerably | –
COc1cc(C(=O)N/N=C2\C(=O)Nc3ccc(Cl)cc32)ccc1O [VI-6, (Z)-N′-(5-Chloro-2-oxoindolin-3-ylidene)-4-hydroxy-3-methoxybenzohydrazide] | 1.57 | 1.4 × 10^5 M^–1 | 1.135 | – | –
COc1cc(C(=O)N/N=C2\C(=O)Nc3ccc(Br)cc32)ccc1O [VI-7, (Z)-N′-(5-Bromo-2-oxoindolin-3-ylidene)-4-hydroxy-3-methoxybenzohydrazide] | 3.01 | 1.7 × 10^5 M^–1 | 1.067 | – | –
COc1cc(C(=O)N/N=C2\C(=O)Nc3c2cccc3[N+](=O)[O-])ccc1O [VI-8, (Z)-4-Hydroxy-3-methoxy-N′-(7-nitro-2-oxoindolin-3-ylidene)benzohydrazide] | 76.3 | 0.6 × 10^5 M^–1 | 0.8606 | – | –
COc1cc(C(=O)N/N=C2\C(=O)Nc3c(Cl)cccc32)ccc1O [VI-9, (Z)-N′-(7-Chloro-2-oxoindolin-3-ylidene)-4-hydroxy-3-methoxybenzohydrazide] | 6.76 | 1.0 × 10^5 M^–1 | 1.047 | decreased considerably | IC50 [2]: 7.16 µM; Cytotoxicity on noncancerous HEK293 cells [3]: did not exhibit cytotoxicity; Cell migration [4]: significantly decreased the migration; Apoptosis induction [5]: strongly promote early apoptosis; IC50 [6]: 4.35 µM; Tau phosphorylation [7]: decreased the tau phosphorylation; Cell migration [8]: significantly decreased the migration; Apoptosis induction [9]: strongly promote early apoptosis; IC50 [10]: 6.96 µM
COc1cc(C(=O)N/N=C2\C(=O)Nc3cc(Cl)c(F)cc32)ccc1O [VI-10, (Z)-N′-(6-Chloro-5-fluoro-2-oxoindolin-3-ylidene)-4-hydroxy-3-methoxybenzohydrazide] | 12.7 | 0.8 × 10^5 M^–1 | 1.006 | – | –
COc1ccc2c(c1)NC(=O)/C2=N\NC(=O)c1ccc(O)c(OC)c1 [VI-13, (Z)-4-Hydroxy-3-methoxy-N′-(6-methoxy-2-oxoindolin-3-ylidene)benzohydrazide] | 0.0375 | 0.8 × 10^5 M^–1 | 1.517 | – | –
COc1cc(C(=O)N/N=C2\C(=O)Nc3cc(F)ccc32)ccc1O [VI-14, (Z)-N′-(6-Fluoro-2-oxoindolin-3-ylidene)-4-hydroxy-3-methoxybenzohydrazide] | 0.735 | 1.8 × 10^5 M^–1 | 1.199 | – | –
(Z)-N′-(6-Fluoro-2-oxoindolin-3-ylidene)-4-hydroxy-3-methoxybenzohydrazide [VI-11] | – | 1.4 × 10^5 M^–1 | 1.015 | – | Ka (binding constant) ([1]; fluorescence quenching, modified Stern-Volmer, excitation 280 nm): 1.56 × 10^5 M^–1
